Tests used:
Rattus norvegicus [1] = assay: Antiinflammatory activity in Wistar rat assessed as inhibition of carrageenan-induced hind paw edema at 20 mg/kg, po administered 30 mins before carrageenan challenge measured after 3 hrs by plethysmometer; format: functional
Summary of the method: (§1)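 Wistar rats of either sex, 150–175 g, fasted 16 h, n = 6 per group. Compound given orally at 20 mg/kg as a suspension in 1% CMC in water (10 mL/kg); controls got vehicle only. After 30 min, 0.1 mL of 1% carrageenan in saline was injected subplantar into the left hind paw. Paw volume was measured by plethysmometer at 0, 3 and 5 h. Inhibition = (1 − Vt/Vc) × 100, reported as mean ± SEM.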

Rattus norvegicus [2] = assay: Antiinflammatory activity in Wistar rat assessed as inhibition of carrageenan-induced hind paw edema at 20 mg/kg, po administered 30 mins before carrageenan challenge measured after 5 hrs by plethysmometer; format: functional; summary of the method: as §1

SMILES	inhibition in vivo at 20 mg/kg (Rattus norvegicus [1]) [%]	inhibition in vivo at 20 mg/kg (Rattus norvegicus [2]) [%]
Cc1cc(O)c(C2=NN(c3ccc(S(N)(=O)=O)cc3)C(c3ccccc3)C2)cc1Cl (stereo not given)	47.4	60.3
Cc1cc(O)c(C2=NN(c3ccc(S(N)(=O)=O)cc3)C(c3ccc(Cl)cc3)C2)cc1Cl (stereo not given)	65.8	71.4
COc1cc(C)c(Cl)cc1C1=NN(c2ccc(S(N)(=O)=O)cc2)C(/C=C/c2ccccc2)C1 (stereo not given)	55.3	52.4
Cc1ccc(-c2cc(C(F)(F)F)nn2-c2ccc(S(N)(=O)=O)cc2)cc1 [CELECOXIB]	82.6	85.7
COc1cc(C)c(Cl)cc1C1=NN(c2ccc(S(N)(=O)=O)cc2)C(c2cccc(O)c2)C1 (stereo not given)	39.5	16.7
